ChEMBL document CHEMBL4152279, “Synthesis, cytotoxic evaluation and target identification of thieno[2,3-d]pyrimidine derivatives with a dithiocarbamate side chain at C2 position” (Eur J Med Chem, 2018)
Activity calls are given as the source filed them. No cut-off for these calls is given here.

Legend:
[1] = tested on: A549; assay: Cytotoxicity against human A549 cells at 30 uM by MTS assay relative to control; assay type: functional
Outline: (§1)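 MTS read-out (CellTiter 96 AQueous One) of proliferation in A549 or HCT-116 cells grown in DMEM with 10% FBS at 37 °C, 5% CO2. Taxol-resistant A549 cells were exposed for 72 h. Compounds were screened at 30 μM versus vehicle, with ≥50% inhibition counted active. Actives were then tested over a concentration range for IC50. Triplicate wells, three independent experiments, mean ± SD.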

[2] = tested on: HCT-116; assay: Cytotoxicity against human HCT116 cells at 30 uM by MTS assay relative to control; assay type: functional; outline: as §1
[3] = tested on: HeLa; assay: Cytotoxicity against human HeLa cells at 30 uM by MTS assay; assay type: functional, cell-based
[4] = tested on: MCF7; assay: Cytotoxicity against human MCF7 cells at 30 uM by MTS assay; assay type: functional, cell-based
[5] = tested on: MDA-MB-231; assay: Cytotoxicity against human MDA-MB-231 cells at 30 uM by MTS assay; assay type: functional, cell-based
[6] = tested on: HT-29; assay: Cytotoxicity against human HT-29 cells at 30 uM by MTS assay; assay type: functional, cell-based
[7] = tested on: A549; assay: Cytotoxicity against human A549 cells by MTS assay; assay type: functional, cell-based; outline: as §1
[8] = tested on: HCT-116; assay: Cytotoxicity against human HCT116 cells by MTS assay; assay type: functional, cell-based; outline: as §1

SMILES	Activity [1]	Activity [2]	Activity [3]	Activity [4]	Activity [5]	Activity [6]	IC50 [7]	IC50 [8]
Cc1cc2c(=O)[nH]c(CNC(=S)SCc3ccc([N+](=O)[O-])cc3)nc2s1	inactive	inactive	inactive	inactive	inactive	inactive	–	–
Cc1cc2c(=O)[nH]c(CNC(=S)SCc3ccc(F)cc3F)nc2s1	inactive	inactive	inactive	inactive	inactive	inactive	–	–
Cc1cc2c(=O)[nH]c(CSC(=S)NCc3ccco3)nc2s1	>=50%	>=50%	inactive	inactive	inactive	inactive	> 30 µM	29.8 µM
COc1ccccc1CSC(=S)NCc1nc2sc(C)cc2c(=O)[nH]1	inactive	inactive	inactive	inactive	inactive	inactive	–	–
Cc1cc2c(=O)[nH]c(CNC(=S)SCc3ccc(C#N)cc3)nc2s1	inactive	inactive	inactive	inactive	inactive	inactive	–	–
COc1ccc(CNC(=S)SCc2nc3sc(C)cc3c(=O)[nH]2)cc1	>=50%	>=50%	inactive	inactive	inactive	inactive	29.1 µM	24.5 µM
Cc1cc2c(=O)[nH]c(CSC(=S)NCc3ccc(Cl)cc3)nc2s1	>=50%	>=50%	inactive	inactive	inactive	inactive	11.3 µM	25.1 µM
Cc1cc2c(=O)[nH]c(CNC(=S)SCc3ccc(Cl)cc3)nc2s1	inactive	inactive	inactive	inactive	inactive	inactive	–	–
Cc1cc2c(=O)[nH]c(CNC(=S)SCc3ccc(F)cc3)nc2s1	inactive	inactive	inactive	inactive	inactive	inactive	–	–
COc1ccc(CSC(=S)NCc2nc3sc(C)cc3c(=O)[nH]2)cc1	inactive	inactive	inactive	inactive	inactive	inactive	–	–
Cc1cc2c(=O)[nH]c(CNC(=S)SCc3ccccc3)nc2s1	inactive	inactive	inactive	inactive	inactive	inactive	–	–
COc1cccc(CSC(=S)NCc2nc3sc(C)cc3c(=O)[nH]2)c1	inactive	inactive	inactive	inactive	inactive	inactive	–	–
Cc1ccc(CSC(=S)NCc2nc3sc(C)cc3c(=O)[nH]2)cc1	inactive	inactive	inactive	inactive	inactive	inactive	–	–
CCOC(=O)c1ccc(CSC(=S)NCc2nc3sc(C)cc3c(=O)[nH]2)cc1	inactive	inactive	inactive	inactive	inactive	inactive	–	–
Cc1cc2c(=O)[nH]c(CNC(=S)SCc3ccc(Br)cc3)nc2s1	inactive	inactive	inactive	inactive	inactive	inactive	–	–
